These results are taken from the array DNA melting data of Ke et al. (doi:10.1101/2024.01.08.574731).

Data set [1] in a line: melting temperature; fluorescence melt of hairpins on a sequencing array, two-state fit, raised by 9.35 °C to match UV melts. The settings on record: sodium 0.088 M. The procedure, abridged: (§1)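 Bootstrapped two-state fits yielded melting temperature and folding enthalpy for library hairpins. Cy3 fluorescence, with annealed Cy3 and quencher oligos, was imaged on a sequenced MiSeq flow cell in 50 mM Na-HEPES pH 8.0, 25 mM NaCl in 2.5 °C steps up to 60 °C, and normalised to pre-quench Cy3 and to control constructs. Four replicates were combined by inverse variance, and fitted temperatures were raised by 9.35 °C to match UV melts.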

Data set [2] in a line: folding enthalpy; higher = less favourable; fluorescence melt of hairpins on a sequencing array, two-state fit. The settings on record: sodium 0.088 M. The essentials:
as §1

With GGTGAAACGAAAGTTACC (((..(((....)))))), in data set [1], the Tm came out at 30.5 °C. Further, the folding enthalpy in data set [2] is -18 kcal/mol.

In the case of GGTGAACCGAAAGGTACC (((..(((....)))))), in data set [1], the Tm was 37.8 °C. In data set [2], the folding enthalpy is -18 kcal/mol.

For GGTGAACGAAAGTTGACC (((.(((....))).))), in data set [1], the Tm was found to be 48.9 °C. The folding enthalpy in data set [2] is -30.4 kcal/mol.

As for GGTGAAGGAAACTCCACC ((((.((....)).)))), the Tm in data set [1] came out at 39 °C. Also, in data set [2], the folding enthalpy is -31.3 kcal/mol.

As to GGTGAAGGAAACTTTGCC ((..(((....)))..)), the Tm in data set [1] stood at 34.6 °C. Also, the folding enthalpy in data set [2] was -25.4 kcal/mol.

As for GGTGACGGAAACACCACC ((((..(....)..)))), the Tm in data set [1] stood at 34.5 °C. Also, the folding enthalpy in data set [2] is -20 kcal/mol.

As for GGTGACGGAAACGTCGCC ((.((((....)))).)), in data set [1], the Tm was 64.6 °C. For the same sequence, the folding enthalpy in data set [2] was -34 kcal/mol.

For the sequence GGTGACTCGAAAGAGACC (((..(((....)))))), the Tm in data set [1] was 33 °C. The folding enthalpy in data set [2] was -16.5 kcal/mol.

In the case of GGTGAGACGAAAGTCACC (((..(((....)))))), in data set [1], the Tm was determined as 46.8 °C. Moreover, the folding enthalpy in data set [2] was -17.1 kcal/mol.

GGTGAGCGAAAGCTAACC (((.(((....))).))): the Tm in data set [1] amounted to 55.5 °C. Besides, the folding enthalpy in data set [2] was -33.3 kcal/mol.

With GGTGAGGAAACTCACC ((((((....)))))), in data set [1], the Tm was found to be 61.6 °C. Further, the folding enthalpy in data set [2] was -35 kcal/mol.

GGTGAGGCGAAAGCCACC (((..(((....)))))): the Tm in data set [1] was 51.7 °C. The folding enthalpy in data set [2] is -16.1 kcal/mol.

For the sequence GGTGAGGGAAACCTCACC (((((((....))))))), the Tm in data set [1] worked out at 67.5 °C. In addition, the folding enthalpy in data set [2] was -43.2 kcal/mol.

For GGTGAGGGAAACCTTACC (((.(((....))).))), in data set [1], the Tm worked out at 46.6 °C. Besides, the folding enthalpy in data set [2] was -33.9 kcal/mol.

As to GGTGAGGGAAACCTTGCC ((..(((....)))..)), in data set [1], the Tm is 41.8 °C. Also, the folding enthalpy in data set [2] is -21.7 kcal/mol.

In the case of GGTGATCGAAAGATTACC (((.(((....))).))), the Tm in data set [1] was 51.1 °C. The folding enthalpy in data set [2] was -46.1 kcal/mol.

Turning to GGTGATGGAAACACCACC ((((.((....)).)))), in data set [1], the Tm was found to be 46.6 °C. The folding enthalpy in data set [2] is -23.8 kcal/mol.

As to GGTGATGGAAACATCGTC (..((((....))))..), in data set [1], the Tm amounted to 32.9 °C. The folding enthalpy in data set [2] was -18.1 kcal/mol.

GGTGCACGAAAGTGGACC (((.(((....))).))): in data set [1], the Tm is 65.7 °C. The folding enthalpy in data set [2] is -38.1 kcal/mol.

For GGTGCAGCGAAAGCTACC (((..(((....)))))), in data set [1], the Tm is 39.1 °C. For the same sequence, the folding enthalpy in data set [2] is -13.6 kcal/mol.

As to GGTGCAGGAAACCACACC ((((..(....)..)))), the Tm in data set [1] amounted to 34.9 °C. For the same sequence, in data set [2], the folding enthalpy was -21.4 kcal/mol.

Turning to GGTGCATCGAAAGATACC (((..(((....)))))), the Tm in data set [1] worked out at 27.9 °C. Further, the folding enthalpy in data set [2] was -10.2 kcal/mol.

In the case of GGTGCCGAAAGGCAGACC ((((((....)))..))), the Tm in data set [1] worked out at 52.2 °C. Moreover, the folding enthalpy in data set [2] was -12.1 kcal/mol.

For GGTGCCGAAAGGCTCACC ((((((....)))..))), in data set [1], the Tm is 46.3 °C. Besides, the folding enthalpy in data set [2] was -11.6 kcal/mol.

Consider GGTGCCGAAAGGCTTACC ((((((....)))..))), for which, in data set [1], the Tm was determined as 44.1 °C. In data set [2], the folding enthalpy is -13.7 kcal/mol.

As to GGTGCGCGAAAGCGACC (((.(((....)))))), the Tm in data set [1] turned out to be 56.7 °C. Moreover, in data set [2], the folding enthalpy is -15.3 kcal/mol.

GGTGCGGGAAACCGCGTC (..((((....))))..): the Tm in data set [1] was 44.1 °C. Besides, the folding enthalpy in data set [2] was -11.5 kcal/mol.

Take GGTGCGGGAAACTGCGCC ((.((.(....).)).)): in data set [1], the Tm came to 52.7 °C. Besides, the folding enthalpy in data set [2] is -49.1 kcal/mol.

Consider GGTGCTGGAAACAGCATC (.(((((....))))).), for which the Tm in data set [1] stood at 54.1 °C. For the same sequence, the folding enthalpy in data set [2] was -30.3 kcal/mol.

As to GGTGGAGGAAACTCCATC (.(((((....))))).), the Tm in data set [1] stood at 49.4 °C. Also, in data set [2], the folding enthalpy was -26.6 kcal/mol.

Turning to GGTGGAGGAAACTCCGTC (..((((....))))..), the Tm in data set [1] amounted to 37.8 °C. In data set [2], the folding enthalpy was -15.4 kcal/mol.

Turning to GGTGGAGGAAACTCTGCC ((..(((....)))..)), the Tm in data set [1] was found to be 42 °C. Besides, in data set [2], the folding enthalpy is -27 kcal/mol.

On to GGTGGAGGAAACTTCACC ((((.((....)).)))), for which the Tm in data set [1] was found to be 50.1 °C. The folding enthalpy in data set [2] is -33.4 kcal/mol.

In the case of GGTGGCACGAAAGTGACC (((..(((....)))))), the Tm in data set [1] is 45.6 °C. The folding enthalpy in data set [2] is -15.5 kcal/mol.

Regarding GGTGGCGAAAGCCCGACC ((((((....)))..))), in data set [1], the Tm came out at 41.5 °C. The folding enthalpy in data set [2] is -12.8 kcal/mol.

Turning to GGTGGCGAAAGCCGAACC ((((((....)))..))), the Tm in data set [1] amounted to 45.3 °C. For the same sequence, the folding enthalpy in data set [2] is -14.9 kcal/mol.
